Results published in ChEMBL document CHEMBL2346608, “New annelated thieno[2,3-e][1,2,3]triazolo[1,5-a]pyrimidines, with potent anticancer activity, designed through VLAK protocol” (2013).

Columns and labels:
Assay type in all cases: functional
DU-145 = experiment: Antiproliferative activity against human DU145 cells after 48 hrs by sulforhodamine B assay; conditions: DU-145, 48 h
How it was run: (§1)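 Cells grown in RPMI 1640 with 5% FBS and 2 mM L-glutamine, plated at 5000–40,000 cells/well and preincubated 24 h at 37 °C, 5% CO2. Five drug concentrations (10-fold or ½-log dilutions from DMSO stocks) applied for 48 h. TCA-fixed (final 10% adherent, 16% suspension), SRB-stained, A515 read. Growth versus time-zero and control wells gave GI50, TGI, LC50.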

OVCAR-4 = experiment: Antiproliferative activity against human OVCAR4 cells after 48 hrs by sulforhodamine B assay; conditions: OVCAR-4, 48 h; how it was run: as §1
OVCAR-5 = experiment: Antiproliferative activity against human OVCAR5 cells after 48 hrs by sulforhodamine B assay; conditions: OVCAR-5, 48 h; how it was run: as §1
OVCAR-3 = experiment: Antiproliferative activity against human OVCAR3 cells after 48 hrs by sulforhodamine B assay; conditions: OVCAR-3, 48 h; how it was run: as §1
NCI/ADR-RES = experiment: Antiproliferative activity against human NCI/ADR-RES cells after 48 hrs by sulforhodamine B assay; how it was run: as §1
NCI-H460 = experiment: Antiproliferative activity against human NCI-H460 cells after 48 hrs by sulforhodamine B assay; conditions: NCI-H460, 48 h; how it was run: as §1
NCI-H322M = experiment: Antiproliferative activity against human NCI-H322M cells after 48 hrs by sulforhodamine B assay; how it was run: as §1
[1] = Antiproliferative activity against human EKVX cells after 48 hrs by sulforhodamine B assay; how it was run: as §1
A549 = experiment: Antiproliferative activity against human A549 cells after 48 hrs by sulforhodamine B assay; conditions: A549, 48 h; how it was run: as §1
UACC-257 = experiment: Antiproliferative activity against human UACC257 cells after 48 hrs by sulforhodamine B assay; conditions: UACC-257, 48 h
How it was run: (§2)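 Cells in RPMI 1640 with 5% FBS and 2 mM L-glutamine were seeded at 5000–40,000/well according to doubling time and preincubated 24 h at 37 °C in 5% CO2. Time-zero plates were TCA-fixed when drug was added. Five 10-fold or ½-log dilutions from DMSO stocks were added for 48 h. After SRB staining, A515 was read and GI50 derived from [(Ti−Tz)/(C−Tz)]×100 = 50.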

SK-MEL-5 = experiment: Antiproliferative activity against human SK-MEL-5 cells after 48 hrs by sulforhodamine B assay; conditions: SK-MEL-5, 48 h; how it was run: as §1
SK-MEL-28 = experiment: Antiproliferative activity against human SK-MEL-28 cells after 48 hrs by sulforhodamine B assay; conditions: SK-MEL-28, 48 h; how it was run: as §1
Malme-3M = experiment: Antiproliferative activity against human MALME-3M cells after 48 hrs by sulforhodamine B assay; how it was run: as §1
LOX IMVI = experiment: Antiproliferative activity against human LOXIMVI cells after 48 hrs by sulforhodamine B assay; how it was run: as §1
RPMI-8226 = experiment: Antiproliferative activity against human RPMI8226 cells after 48 hrs by sulforhodamine B assay; conditions: RPMI-8226, 48 h, read-out: pLC50 (the source's name) (converted); how it was run: as §1
MOLT-4 = experiment: Antiproliferative activity against human MOLT4 cells after 48 hrs by sulforhodamine B assay; conditions: MOLT-4, 48 h; how it was run: as §1
SW-620 = experiment: Antiproliferative activity against human SW620 cells after 48 hrs by sulforhodamine B assay; conditions: SW-620, 48 h; how it was run: as §2
HCT-15 = experiment: Antiproliferative activity against human HCT15 cells after 48 hrs by sulforhodamine B assay; conditions: HCT-15, 48 h; how it was run: as §1
HT-29 = experiment: Antiproliferative activity against human HT-29 cells after 48 hrs by sulforhodamine B assay; conditions: HT-29, 48 h; how it was run: as §1
HCT-116 = experiment: Antiproliferative activity against human HCT116 cells after 48 hrs by sulforhodamine B assay; conditions: HCT-116, 48 h; how it was run: as §1
U-251 = experiment: Antiproliferative activity against human U251 cells after 48 hrs by sulforhodamine B assay; conditions: U-251, 48 h; how it was run: as §2
SNB-75 = experiment: Antiproliferative activity against human SNB75 cells after 48 hrs by sulforhodamine B assay; conditions: SNB-75, 48 h; how it was run: as §2
SF-268 = experiment: Antiproliferative activity against human SF268 cells after 48 hrs by sulforhodamine B assay; conditions: SF-268, 48 h; how it was run: as §1
MDA-MB-468 = experiment: Antiproliferative activity against human MDA-MB-468 cells after 48 hrs by sulforhodamine B assay; conditions: MDA-MB-468, 48 h; how it was run: as §1
T47D = experiment: Antiproliferative activity against human T47D cells after 48 hrs by sulforhodamine B assay; how it was run: as §2
MCF7 = experiment: Antiproliferative activity against human MCF7 cells after 48 hrs by sulforhodamine B assay; conditions: MCF7, 48 h; how it was run: as §1
CAKI-1 = experiment: Antiproliferative activity against human CAKI-1 cells after 48 hrs by sulforhodamine B assay; conditions: CAKI-1, 48 h; how it was run: as §1
ACHN = experiment: Antiproliferative activity against human ACHN cells after 48 hrs by sulforhodamine B assay; how it was run: as §1
786-0 = experiment: Antiproliferative activity against human 786-0 cells after 48 hrs by sulforhodamine B assay; conditions: 786-0, 48 h; how it was run: as §1
[2] = read-out: pLC50 (the source's name) (converted)

For `O=C(CCCn1c(=O)c2sc3ccccc3c2n2nnc(-c3ccccc3)c12)NCCc1c[nH]cn1`, which GI50 (DU-145) is on record?
Its GI50 is 1.55 µM.

And the LC50 (DU-145)?
The LC50 was 5.75 µM.

And the TGI (DU-145; read-out: pTGI (converted))?
The TGI was 2.95 µM.

And the GI50 (OVCAR-4)?
The GI50 was 1.74 µM.

And the TGI (OVCAR-4; read-out: pTGI (converted))?
The TGI was 3.8 µM.

What about the GI50 (OVCAR-5) of the same compound?
The GI50 was 1.2 µM.

And the TGI (OVCAR-5; read-out: pTGI (converted))?
Its TGI is 2.75 µM.

What about the GI50 (OVCAR-3) of the same compound?
Its GI50 is 1.51 µM.

What about the LC50 (OVCAR-3) of the same compound?
The LC50 was 6.61 µM.

What about the TGI (OVCAR-3; read-out: pTGI (converted)) of the same compound?
The TGI was 3.16 µM.

What about the GI50 (NCI/ADR-RES) of the same compound?
Its GI50 is 3.24 µM.

And the LC50 (NCI/ADR-RES)?
Its LC50 is over 100 µM.

And the TGI (NCI/ADR-RES; read-out: pTGI (converted))?
The TGI was over 100 µM.

What about the GI50 (NCI-H460) of the same compound?
The GI50 was 1.86 µM.

What about the LC50 (NCI-H460) of the same compound?
The LC50 was 7.76 µM.

And the TGI (NCI-H460; read-out: pTGI (converted))?
Its TGI is 3.8 µM.

What about the GI50 (NCI-H322M) of the same compound?
Its GI50 is 2.24 µM.

And the LC50 (NCI-H322M)?
The LC50 was 21.4 µM.

And the TGI (NCI-H322M; read-out: pTGI (converted))?
The TGI was 5.5 µM.

What about the GI50 [1] of the same compound?
Its GI50 is 2.69 µM.

And the LC50 [1]?
Its LC50 is over 100 µM.

What about the TGI ([1]; read-out: pTGI (converted)) of the same compound?
The TGI was 8.71 µM.

And the GI50 (A549)?
Its GI50 is 2.09 µM.

What about the TGI (A549; read-out: pTGI (converted)) of the same compound?
Its TGI is 4.57 µM.

And the GI50 (UACC-257)?
Its GI50 is 2.04 µM.

And the LC50 (UACC-257)?
The LC50 was over 100 µM.

What about the TGI (UACC-257; read-out: pTGI (converted)) of the same compound?
Its TGI is 4.57 µM.

What about the GI50 (SK-MEL-5) of the same compound?
The GI50 was 1.91 µM.

And the LC50 (SK-MEL-5)?
The LC50 was 8.91 µM.

And the TGI (SK-MEL-5; read-out: pTGI (converted))?
The TGI was 4.07 µM.

And the GI50 (SK-MEL-28)?
Its GI50 is 1.74 µM.

And the LC50 (SK-MEL-28)?
Its LC50 is 5.89 µM.

And the TGI (SK-MEL-28; read-out: pTGI (converted))?
The TGI was 3.24 µM.

And the GI50 (Malme-3M)?
Its GI50 is 2.51 µM.

And the LC50 (Malme-3M)?
The LC50 was over 100 µM.

And the TGI (Malme-3M; read-out: pTGI (converted))?
Its TGI is 5.5 µM.

What about the GI50 (LOX IMVI) of the same compound?
The GI50 was 1.58 µM.

What about the CC50 (LOX IMVI; [2]) of the same compound?
The CC50 was 5.37 µM.

What about the TGI (LOX IMVI; read-out: pTGI (converted)) of the same compound?
The TGI was 2.95 µM.

What about the CC50 (RPMI-8226) of the same compound?
The CC50 was over 100 µM.

And the GI50 (MOLT-4)?
Its GI50 is 1.17 µM.

And the GI50 (SW-620)?
The GI50 was 0.407 µM.

What about the GI50 (HCT-15) of the same compound?
Its GI50 is 1.26 µM.

What about the LC50 (HCT-15) of the same compound?
The LC50 was 5.01 µM.

What about the TGI (HCT-15; read-out: pTGI (converted)) of the same compound?
Its TGI is 2.51 µM.

And the GI50 (HT-29)?
Its GI50 is 1.35 µM.

And the LC50 (HT-29)?
Its LC50 is 7.41 µM.

What about the TGI (HT-29; read-out: pTGI (converted)) of the same compound?
Its TGI is 3.16 µM.

What about the GI50 (HCT-116) of the same compound?
Its GI50 is 0.339 µM.

And the LC50 (HCT-116)?
The LC50 was over 100 µM.

What about the TGI (HCT-116; read-out: pTGI (converted)) of the same compound?
The TGI was 1.66 µM.

What about the GI50 (U-251) of the same compound?
Its GI50 is 1.05 µM.

And the LC50 (U-251)?
Its LC50 is 4.68 µM.

And the TGI (U-251; read-out: pTGI (converted))?
The TGI was 2.24 µM.

What about the GI50 (SNB-75) of the same compound?
Its GI50 is 1.86 µM.

And the LC50 (concentration killing 50% of starting cells) (SNB-75)?
Its LC50 (concentration killing 50% of starting cells) is 8.71 µM.

And the TGI (SNB-75; read-out: pTGI (converted))?
Its TGI is 4.07 µM.

What about the GI50 (SF-268) of the same compound?
Its GI50 is 1.78 µM.

And the LC50 (SF-268)?
Its LC50 is 7.76 µM.

What about the TGI (SF-268; read-out: pTGI (converted)) of the same compound?
Its TGI is 3.72 µM.

What about the GI50 (MDA-MB-468) of the same compound?
The GI50 was 1.7 µM.

What about the LC50 (MDA-MB-468) of the same compound?
Its LC50 is 7.94 µM.

And the TGI (MDA-MB-468; read-out: pTGI (converted))?
The TGI was 3.72 µM.

What about the GI50 (T47D) of the same compound?
The GI50 was 1.41 µM.

And the LC50 (T47D)?
Its LC50 is over 100 µM.

What about the TGI (T47D; read-out: pTGI (converted)) of the same compound?
Its TGI is 4.47 µM.

What about the GI50 (MCF7) of the same compound?
The GI50 was 1.45 µM.

What about the LC50 (MCF7) of the same compound?
The LC50 was 6.46 µM.

And the TGI (MCF7; read-out: pTGI (converted))?
The TGI was 3.09 µM.

What about the GI50 (CAKI-1) of the same compound?
The GI50 was 0.182 µM.

What about the CC50 (CAKI-1; [2]) of the same compound?
Its CC50 is 4.47 µM.

What about the TGI (CAKI-1; read-out: pTGI (converted)) of the same compound?
The TGI was 1.7 µM.

What about the GI50 (ACHN) of the same compound?
Its GI50 is 1.66 µM.

And the LC50 (50% lethal concentration) (ACHN)?
The LC50 (50% lethal concentration) was 5.5 µM.

What about the TGI (ACHN; read-out: pTGI (converted)) of the same compound?
Its TGI is 3.02 µM.

What about the GI50 (786-0) of the same compound?
The GI50 was 1.58 µM.

What about the TGI (786-0; read-out: pTGI (converted)) of the same compound?
Its TGI is 3.55 µM.
